The target in assay [1] is T1, Toll-like receptor 9 (Mus musculus) (UniProt Q9EQU3).
T1 sequence (whole entry): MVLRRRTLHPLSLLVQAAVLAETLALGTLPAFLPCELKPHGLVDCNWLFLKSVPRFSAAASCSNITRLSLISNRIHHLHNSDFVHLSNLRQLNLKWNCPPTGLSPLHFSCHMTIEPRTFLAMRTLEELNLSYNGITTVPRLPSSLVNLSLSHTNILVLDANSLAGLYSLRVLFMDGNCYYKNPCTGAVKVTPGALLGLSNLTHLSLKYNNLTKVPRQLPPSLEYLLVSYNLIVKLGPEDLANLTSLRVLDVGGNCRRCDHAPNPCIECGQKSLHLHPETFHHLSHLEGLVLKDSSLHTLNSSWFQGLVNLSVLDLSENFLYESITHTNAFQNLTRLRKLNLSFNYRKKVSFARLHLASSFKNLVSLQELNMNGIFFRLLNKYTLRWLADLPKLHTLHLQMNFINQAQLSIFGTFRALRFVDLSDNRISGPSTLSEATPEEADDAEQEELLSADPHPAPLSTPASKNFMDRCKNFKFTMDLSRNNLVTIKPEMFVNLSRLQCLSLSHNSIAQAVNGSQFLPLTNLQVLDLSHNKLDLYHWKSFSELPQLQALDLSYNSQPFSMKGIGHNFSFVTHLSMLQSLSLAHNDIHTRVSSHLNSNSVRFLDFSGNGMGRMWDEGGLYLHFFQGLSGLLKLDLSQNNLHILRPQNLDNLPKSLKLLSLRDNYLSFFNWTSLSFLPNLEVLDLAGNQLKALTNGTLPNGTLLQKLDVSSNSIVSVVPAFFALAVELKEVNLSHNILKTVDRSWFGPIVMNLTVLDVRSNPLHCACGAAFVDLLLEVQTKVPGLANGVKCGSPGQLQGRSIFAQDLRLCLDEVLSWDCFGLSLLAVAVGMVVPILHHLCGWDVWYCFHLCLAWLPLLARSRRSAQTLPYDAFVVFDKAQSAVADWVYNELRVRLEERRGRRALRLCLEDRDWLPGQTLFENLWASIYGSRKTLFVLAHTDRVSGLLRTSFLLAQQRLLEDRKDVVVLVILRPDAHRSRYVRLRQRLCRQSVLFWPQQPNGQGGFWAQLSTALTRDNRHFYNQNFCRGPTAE
As to the kind of experiment: Inhibition of TLR9 in BALB/c mouse BMDM assessed as downregulation of CpG-stimulated IL-6 level at 5 ug/ml preincubated for 18 hrs followed by CpG challenge measured after 24 hrs by ELISA relative to control. In short, it runs like this:
(§1)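 BALB/c male bone marrow macrophages were differentiated 7 days with L929 supernatant (≥99% CD11b+/F4/80+). Cells were plated at 2 × 10^5/well in triplicate, rested overnight, and given compounds at 5 μg/mL for 18 h. They were then stimulated with 100 ng/mL S. minnesota LPS, 10 ng/mL Pam3CSK4 (BLP) or 0.01 μM CpG for 24 h. Supernatant IL-12p40 and IL-6 were measured by ELISA (sensitivity 16 pg/mL).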
For orientation: An ELISA detects its analyte on a solid surface through an enzyme-linked reagent.

For assay [2], the target named is T1, Toll-like receptor 9 (Mus musculus). Briefly: Inhibition of TLR9 in BALB/c mouse BMDM assessed as downregulation of CpG-stimulated IL-12p40 level at 5 ug/ml preincubated for 18 hrs followed by CpG challenge measured after 24 hrs by ELISA relative to control. The gist of the method:
as §1

In assay [3] the target is T2, TLR2/TLR6 (Mus musculus) (UniProt Q9QUN7+Q9EPW9). As to the kind of experiment: Inhibition of TLR2/6 in BALB/c mouse BMDM assessed as downregulation of BLP-stimulated IL-6 level at 5 ug/ml preincubated for 18 hrs followed by BLP challenge measured after 24 hrs by ELISA relative to control. Format: protein-complex assay. In short, it runs like this:
as §1

The target of assay [4] is T2, TLR2/TLR6 (Mus musculus). Briefly: Inhibition of TLR2/6 in BALB/c mouse BMDM assessed as downregulation of BLP-stimulated IL-12p40 level at 5 ug/ml preincubated for 18 hrs followed by BLP challenge measured after 24 hrs by ELISA relative to control. Type of assay: protein-complex assay. In short, it runs like this:
as §1

The target in assay [5] is T3, Toll-like receptor 4 (Mus musculus) (UniProt Q9QUK6).
T3 sequence (whole entry): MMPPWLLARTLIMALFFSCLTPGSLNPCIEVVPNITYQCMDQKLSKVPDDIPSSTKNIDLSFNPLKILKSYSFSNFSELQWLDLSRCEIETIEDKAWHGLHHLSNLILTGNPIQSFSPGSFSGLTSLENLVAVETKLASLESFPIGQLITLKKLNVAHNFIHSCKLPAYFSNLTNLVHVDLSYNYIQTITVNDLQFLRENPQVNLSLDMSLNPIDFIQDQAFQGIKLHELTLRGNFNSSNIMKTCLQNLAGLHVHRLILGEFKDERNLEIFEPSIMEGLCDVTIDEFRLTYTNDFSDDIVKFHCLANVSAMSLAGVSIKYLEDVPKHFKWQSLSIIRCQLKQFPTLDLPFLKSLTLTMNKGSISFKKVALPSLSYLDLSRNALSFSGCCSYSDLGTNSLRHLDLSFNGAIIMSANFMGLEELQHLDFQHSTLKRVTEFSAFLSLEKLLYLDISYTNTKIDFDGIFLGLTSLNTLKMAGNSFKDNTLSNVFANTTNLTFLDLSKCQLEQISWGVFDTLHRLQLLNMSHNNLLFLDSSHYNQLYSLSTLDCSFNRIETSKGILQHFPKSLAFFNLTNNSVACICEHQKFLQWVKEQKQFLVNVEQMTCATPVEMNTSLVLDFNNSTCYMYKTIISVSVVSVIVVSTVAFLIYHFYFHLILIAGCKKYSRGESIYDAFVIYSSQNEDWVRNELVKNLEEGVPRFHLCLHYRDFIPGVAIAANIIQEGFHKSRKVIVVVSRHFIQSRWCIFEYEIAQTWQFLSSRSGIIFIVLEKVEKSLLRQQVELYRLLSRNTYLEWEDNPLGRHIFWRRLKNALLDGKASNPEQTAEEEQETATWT
Briefly: Inhibition of TLR4 in BALB/c mouse BMDM assessed as downregulation of LPS-stimulated IL-6 level at 5 ug/ml preincubated for 18 hrs followed by LPS challenge measured after 24 hrs by ELISA relative to control. The gist of the method: as §1

Assay [6] concerns the target T3, Toll-like receptor 4 (Mus musculus). As to the kind of experiment: Inhibition of TLR4 in BALB/c mouse BMDM assessed as downregulation of LPS-stimulated IL-12p40 level at 5 ug/ml preincubated for 18 hrs followed by LPS challenge measured after 24 hrs by ELISA relative to control. In short, it runs like this:
as §1

In ChEMBL document CHEMBL3108700, “Designing anti-inflammatory drugs from parasitic worms: a synthetic small molecule analogue of the Acanthocheilonema viteae product ES-62 prevents development of collagen-induced arthritis” (J Med Chem, 2013) one finds inhibition data, which are given here for 18 molecules.

Molecules are shown by their SMILES. Activity calls are given as the source filed them. How the calls were made is not given here.

Take `O=S(=O)(CCN1CCCC1)Cc1cccc(F)c1`: the inhibition entry (in assay [1]; in assay [2]; on TLR2/TLR6 (Mus musculus) [3]; in assay [5]; in assay [6]) was “inactive” throughout. Also, the inhibition result on TLR2/TLR6 (Mus musculus) [4] is “Active”.

Consider `CC[C@@H](C)NCCS(=O)(=O)c1ccccc1`, for which the inhibition entry (in assay [1]; in assay [2]; on TLR2/TLR6 (Mus musculus) [3]; on TLR2/TLR6 (Mus musculus) [4]; in assay [5]; in assay [6]) was “inactive” each time.

For the molecule `COc1cccc(C(=O)NCCN(C)C)c1`, the inhibition entry (in assay [1]; on TLR2/TLR6 (Mus musculus) [4]; in assay [6]) was “Active” each time. Further, the inhibition result (in assay [2]; on TLR2/TLR6 (Mus musculus) [3]; in assay [5]) was “inactive” each time.

As for `CN1CCN(CCS(=O)(=O)c2ccccc2)CC1`, the inhibition result (in assay [1]; in assay [2]; at TLR2/TLR6 (Mus musculus) [3]; on TLR2/TLR6 (Mus musculus) [4]; in assay [5]; in assay [6]) was “inactive” in each case.

As to `CN(C)CCNS(=O)(=O)Cc1ccc2ccccc2c1`, the inhibition result (in assay [1]; in assay [2]; at TLR2/TLR6 (Mus musculus) [3]; on TLR2/TLR6 (Mus musculus) [4]; in assay [5]; in assay [6]) was “inactive” in each case.

With `Cc1ccc(CNS(=O)(=O)CCN(C)C)cc1`, the inhibition entry (in assay [1]; in assay [2]; at TLR2/TLR6 (Mus musculus) [3]; on TLR2/TLR6 (Mus musculus) [4]; in assay [5]; in assay [6]) was “inactive” each time.

In the case of `CN(C)CCNS(=O)(=O)Cc1ccc(F)cc1`, the inhibition entry (in assay [1]; in assay [2]; on TLR2/TLR6 (Mus musculus) [3]; at TLR2/TLR6 (Mus musculus) [4]; in assay [5]; in assay [6]) was “inactive” throughout.

For the molecule `CC[C@H](C)NCCS(=O)(=O)c1ccccc1`, the inhibition result (in assay [1]; in assay [2]; at TLR2/TLR6 (Mus musculus) [3]; on TLR2/TLR6 (Mus musculus) [4]; in assay [5]; in assay [6]) was “inactive” each time.

On to `O=S(=O)(Cc1ccccc1)NCCN1CCCC1`, for which the inhibition entry (in assay [1]; in assay [2]; at TLR2/TLR6 (Mus musculus) [3]; at TLR2/TLR6 (Mus musculus) [4]; in assay [5]; in assay [6]) was “inactive” in each case.

Regarding `CN(C)CCOP(=O)(O)Cc1ccc([N+](=O)[O-])cc1`, the inhibition result (in assay [1]; in assay [2]; at TLR2/TLR6 (Mus musculus) [3]; on TLR2/TLR6 (Mus musculus) [4]; in assay [5]; in assay [6]) was “inactive” in each case.

For the molecule `O=S(=O)(Cc1ccc(Br)cc1)NCCN1CCCC1`, the inhibition entry (in assay [1]; in assay [2]; on TLR2/TLR6 (Mus musculus) [3]; on TLR2/TLR6 (Mus musculus) [4]; in assay [5]; in assay [6]) was “inactive” in each case.

For `Cc1ccc(CS(=O)(=O)CCCN2CCOCC2)cc1`, the inhibition result (in assay [1]; in assay [2]; at TLR2/TLR6 (Mus musculus) [3]; on TLR2/TLR6 (Mus musculus) [4]; in assay [5]; in assay [6]) was “inactive” in each case.

As for `CN(C)CCNS(=O)(=O)Cc1ccccc1`, the inhibition entry (in assay [1]; in assay [2]; at TLR2/TLR6 (Mus musculus) [3]; on TLR2/TLR6 (Mus musculus) [4]; in assay [5]; in assay [6]) was “inactive” throughout.

`CN(C)CCS(=O)(=O)NCc1ccccc1`: the inhibition result (in assay [1]; in assay [2]; at TLR2/TLR6 (Mus musculus) [3]; at TLR2/TLR6 (Mus musculus) [4]; in assay [5]; in assay [6]) was “inactive” in each case.

In the case of `CN(C)CCNS(=O)(=O)Cc1ccc([N+](=O)[O-])cc1`, the inhibition entry (in assay [1]; in assay [2]; at TLR2/TLR6 (Mus musculus) [4]; in assay [5]; in assay [6]) was “inactive” each time. Also, the inhibition result at TLR2/TLR6 (Mus musculus) [3] is “Active”.

As to `O=S(=O)(CCN1CCCC1)NCc1ccc(F)cc1`, the inhibition entry in assay [1], in assay [2] and in assay [5] was “Active” each time. Moreover, the inhibition result (on TLR2/TLR6 (Mus musculus) [3]; on TLR2/TLR6 (Mus musculus) [4]; in assay [6]) was “inactive” in each case.

Take `CN(C)CCCNS(=O)(=O)Cc1ccccc1`: the inhibition entry (in assay [1]; in assay [2]; at TLR2/TLR6 (Mus musculus) [3]; on TLR2/TLR6 (Mus musculus) [4]; in assay [5]; in assay [6]) was “inactive” in each case.

For the molecule `CC[C@H](C)NCCS(=O)(=O)Cc1ccc(Br)cc1`, the inhibition result (in assay [1]; in assay [2]; on TLR2/TLR6 (Mus musculus) [3]; in assay [5]; in assay [6]) was “inactive” throughout. Besides, on TLR2/TLR6 (Mus musculus) [4], the inhibition entry was “Active”.
